Measurements from ChEMBL document CHEMBL3425469, “Discovery of imidazo[2,1-b]thiazole HCV NS4B inhibitors exhibiting synergistic effect with other direct-acting antiviral agents” (J Med Chem, 2015).

Experiments:
Hepatitis C virus [1] = assay: Antiviral activity against Hepatitis C virus genotype 1b Con 1 infected in human HuH7 cells at 20 nM after 72 hrs by luciferase assay in presence of 30 nM sofobuvir; type: functional, Hepacivirus hominis, Huh-7
How it was run: (§1)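 Huh-7 cells stably carrying a GT1b Con1 bicistronic luciferase replicon, seeded at 8000 cells/well. The test compound and the partner DAA are dosed orthogonally at various concentrations, final 0.5% DMSO, then incubated 72 h at 37°C. Bright-Glo luciferase read-out gives replicon inhibition as % of untreated control. Cytotoxicity is checked in parallel by CellTiter-Fluor. CI and DRI are derived by the Chou–Talalay median-effect method.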

Hepatitis C virus [2] = assay: Antiviral activity against Hepatitis C virus genotype 1b Con 1 infected in human HuH7 cells at 80 nM after 72 hrs by luciferase assay in presence of 10 uM clemizole; type: functional, Hepacivirus hominis, Huh-7; how it was run: as §1
Hepatitis C virus [3] = assay: Antiviral activity against Hepatitis C virus genotype 1b Con 1 infected in human HuH7 cells at 2.5 nM after 72 hrs by luciferase assay in presence of 20 uM clemizole; type: functional, Hepacivirus hominis, Huh-7
How it was run: (§2)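 Stable Con1 GT1b bicistronic luciferase replicon in Huh-7 cells, 8000 cells/well. Test compound and a marketed DAA or clemizole added alone or together at varied concentrations, 0.5% DMSO final. 72 h at 37°C, then luciferase read with Bright-Glo. Inhibition expressed as % of untreated control, with cytotoxicity run in parallel. CI and DRI derived by the Chou–Talalay median-effect method.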

Hepatitis C virus [4] = assay: Antiviral activity against Hepatitis C virus genotype 1b Con 1 infected in human HuH7 cells at 160 nM after 72 hrs by luciferase assay in presence of 10 uM clemizole; type: functional, Hepacivirus hominis, Huh-7; how it was run: as §2
Hepatitis C virus [5] = assay: Antiviral activity against Hepatitis C virus genotype 1b Con 1 infected in human HuH7 cells at 5 nM after 72 hrs by luciferase assay in presence of 17.5 uM clemizole; type: functional, Hepacivirus hominis, Huh-7; how it was run: as §1
Hepatitis C virus [6] = assay: Antiviral activity against Hepatitis C virus genotype 1b harboring P495A NS5B (thumb 1) mutation transfected in human HuH7 cells after 72 hrs by luciferase assay; type: functional, cell-based, Hepacivirus hominis; conditions: Huh-7, 72 h
How it was run: (§3)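 Huh-7 cells were transiently electroporated with genotype 1b replicon RNA carrying the specified mutation and plated at 10000 cells/well. Compounds were added at 0.5% DMSO final for 72 h at 37°C. Read-out was Bright-Glo luciferase. EC50 is the mean of two independent runs within 2-fold of each other. A reference drug EC50 was measured alongside each mutant replicon to validate it.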

Hepatitis C virus [7] = assay: Antiviral activity against Hepatitis C virus genotype 1b Con 1 infected in human HuH7 cells at 5 nM after 72 hrs by luciferase assay in presence of 0.16 nM daclatasvir; type: functional, Hepacivirus hominis, Huh-7; how it was run: as §1
Hepatitis C virus [8] = assay: Antiviral activity against Hepatitis C virus genotype 1b Con 1 infected in human HuH7 cells at 2.5 nM after 72 hrs by luciferase assay in presence of 15 uM clemizole; type: functional, Hepacivirus hominis, Huh-7; how it was run: as §2
Hepatitis C virus [9] = assay: Antiviral activity against Hepatitis C virus genotype 1b Con 1 infected in human HuH7 cells at 5 nM after 72 hrs by luciferase assay in presence of 120 nM sofobuvir; type: functional, Hepacivirus hominis, Huh-7; how it was run: as §1
Hepatitis C virus [10] = assay: Antiviral activity against Hepatitis C virus genotype 1b Con 1 infected in human HuH7 cells at 5 nM after 72 hrs by luciferase assay in presence of 12 nM simeprevir; type: functional, Hepacivirus hominis, Huh-7; how it was run: as §1
Hepatitis C virus [11] = assay: Antiviral activity against Hepatitis C virus genotype 1b Con 1 infected in human HuH7 cells at 40 nM after 72 hrs by luciferase assay in presence of 0.02 nM daclatasvir; type: functional, Hepacivirus hominis, Huh-7; how it was run: as §1
Hepatitis C virus [12] = assay: Antiviral activity against Hepatitis C virus genotype 1b Con 1 infected in human HuH7 cells at 20 nM after 72 hrs by luciferase assay in presence of 5 uM clemizole; type: functional, Hepacivirus hominis, Huh-7; how it was run: as §1
Hepatitis C virus [13] = assay: Antiviral activity against Hepatitis C virus genotype 1b Con 1 infected in human HuH7 cells at 2.5 nM after 72 hrs by luciferase assay in presence of 0.08 nM daclatasvir; type: functional, Hepacivirus hominis, Huh-7; how it was run: as §2
Hepatitis C virus [14] = assay: Antiviral activity against Hepatitis C virus genotype 1b Con 1 infected in human HuH7 cells at 5 nM after 72 hrs by luciferase assay in presence of 240 nM sofobuvir; type: functional, Hepacivirus hominis, Huh-7; how it was run: as §1
Hepatitis C virus [15] = assay: Antiviral activity against Hepatitis C virus genotype 1b Con 1 infected in human HuH7 cells at 2.5 nM after 72 hrs by luciferase assay in presence of 17.5 uM clemizole; type: functional, Hepacivirus hominis, Huh-7; how it was run: as §2
Hepatitis C virus [16] = assay: Antiviral activity against Hepatitis C virus genotype 1b Con 1 infected in human HuH7 cells at 20 nM after 72 hrs by luciferase assay in presence of 120 nM sofobuvir; type: functional, Hepacivirus hominis, Huh-7; how it was run: as §2
Hepatitis C virus [17] = assay: Antiviral activity against Hepatitis C virus genotype 1b harboring Q26R mutation transfected in human HuH7 cells after 72 hrs by luciferase assay; type: functional, cell-based, Hepacivirus hominis; conditions: Huh-7, 72 h; how it was run: as §3
Hepatitis C virus [18] = assay: Antiviral activity against Hepatitis C virus genotype 1b Con 1 infected in human HuH7 cells at 20 nM after 72 hrs by luciferase assay in presence of 0.16 nM daclatasvir; type: functional, Hepacivirus hominis, Huh-7; how it was run: as §2
Hepatitis C virus [19] = assay: Antiviral activity against Hepatitis C virus genotype 1b Con 1 infected in human HuH7 cells at 80 nM after 72 hrs by luciferase assay in presence of 15 uM clemizole; type: functional, Hepacivirus hominis, Huh-7; how it was run: as §1
Hepatitis C virus [20] = assay: Antiviral activity against Hepatitis C virus genotype 1b Con 1 infected in human HuH7 cells at 2.5 nM after 72 hrs by luciferase assay in presence of 120 nM sofobuvir; type: functional, Hepacivirus hominis, Huh-7; how it was run: as §2
Hepatitis C virus [21] = assay: Antiviral activity against Hepatitis C virus genotype 1b Con 1 infected in human HuH7 cells at 5 nM after 72 hrs by luciferase assay in presence of 12.5 uM clemizole; type: functional, Hepacivirus hominis, Huh-7; how it was run: as §1
Hepatitis C virus [22] = assay: Antiviral activity against Hepatitis C virus genotype 1b Con 1 infected in human HuH7 cells at 5 nM after 72 hrs by luciferase assay in presence of 30 nM sofobuvir; type: functional, Hepacivirus hominis, Huh-7; how it was run: as §1
Hepatitis C virus [23] = assay: Antiviral activity against Hepatitis C virus genotype 1b Con 1 infected in human HuH7 cells at 160 nM after 72 hrs by luciferase assay in presence of 17.5 uM clemizole; type: functional, Hepacivirus hominis, Huh-7; how it was run: as §2
Hepatitis C virus [24] = assay: Antiviral activity against Hepatitis C virus genotype 1b harboring H3R NS4B mutation transfected in human HuH7 cells after 72 hrs by luciferase assay; type: functional, cell-based, Hepacivirus hominis; conditions: Huh-7, 72 h; how it was run: as §3
Hepatitis C virus [25] = assay: Antiviral activity against Hepatitis C virus genotype 1b Con 1 infected in human HuH7 cells at 2.5 nM after 72 hrs by luciferase assay in presence of 24 nM simeprevir; type: functional, Hepacivirus hominis, Huh-7; how it was run: as §2
Hepatitis C virus [26] = assay: Antiviral activity against Hepatitis C virus genotype 1b Con 1 infected in human HuH7 cells at 160 nM after 72 hrs by luciferase assay in presence of 30 nM sofobuvir; type: functional, Hepacivirus hominis, Huh-7; how it was run: as §2
Hepatitis C virus [27] = assay: Antiviral activity against Hepatitis C virus genotype 1b Con 1 infected in human HuH7 cells at 2.5 nM after 72 hrs by luciferase assay in presence of 7.5 uM clemizole; type: functional, Hepacivirus hominis, Huh-7; how it was run: as §2
Hepatitis C virus [28] = assay: Antiviral activity against Hepatitis C virus genotype 1b Con 1 infected in human HuH7 cells at 2.5 nM after 72 hrs by luciferase assay in presence of 10 uM clemizole; type: functional, Hepacivirus hominis, Huh-7; how it was run: as §2
Hepatitis C virus [29] = assay: Antiviral activity against Hepatitis C virus genotype 1b Con 1 infected in human HuH7 cells at 160 nM after 72 hrs by luciferase assay in presence of 2160 nM sofobuvir; type: functional, Hepacivirus hominis, Huh-7; how it was run: as §2
Hepatitis C virus [30] = assay: Antiviral activity against Hepatitis C virus genotype 1b Con 1 infected in human HuH7 cells at 160 nM after 72 hrs by luciferase assay in presence of 5 uM clemizole; type: functional, Hepacivirus hominis, Huh-7; how it was run: as §2

## O=C(c1nc2scc(C3CC3)n2c1Cl)N1CCN(C2CCCC2)C(=O)C1
Hepatitis C virus [1]
  CI: 0.83
Hepatitis C virus [2]
  CI: 0.82
Hepatitis C virus [3]
  CI: 1.45
Hepatitis C virus [4]
  CI: 1.09
Hepatitis C virus [5]
  CI: 1.26
Hepatitis C virus [6]
  EC50: 10 nM
Hepatitis C virus [7]
  CI: 0.88
Hepatitis C virus [8]
  CI: 1.17
Hepatitis C virus [9]
  CI: 0.82
Hepatitis C virus [10]
  CI: 0.75
Hepatitis C virus [11]
  CI: 0.78
Hepatitis C virus [12]
  CI: 0.94
Hepatitis C virus [13]
  CI: 0.66
Hepatitis C virus [14]
  CI: 0.74
Hepatitis C virus [15]
  CI: 1.36
Hepatitis C virus [16]
  CI: 0.63
Hepatitis C virus [17]
  EC50: 350 nM
Hepatitis C virus [18]
  CI: 0.69
Hepatitis C virus [19]
  CI: 1
Hepatitis C virus [20]
  CI: 0.9
Hepatitis C virus [21]
  CI: 0.71
Hepatitis C virus [22]
  CI: 0.77
Hepatitis C virus [23]
  CI: 1.74
Hepatitis C virus [24]
  EC50: 1100 nM
Hepatitis C virus [25]
  CI: 1.31
Hepatitis C virus [26]
  CI: 0.89
Hepatitis C virus [27]
  CI: 0.72
Hepatitis C virus [28]
  CI: 0.87
Hepatitis C virus [29]
  CI: 0.3
Hepatitis C virus [30]
  CI: 1.84
